# T cell modulator: modulates CD8 T cell binding to vesicles; 2C CD8+ T cell-vesicle binding, flow cytometry; active compounds read low; response (vesicle binding), % at 7 µM; 330,000 tested, 0.068% active; AID 2052;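 active means response, share of CD8 T cells binding vesicles, and their 90th percentile fluorescence all below set limits, cut at about 80% in these data, passing the limit was not always enough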;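 further: values below 100% mean blocked vesicle binding to the CD8+ T cells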
#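 System: murine 2C transgenic CD8+ T lymphocytes; also added: QL9-loaded Drosophila micro-vesicles; times: binding 1.5 h at 37 °C; measured by: flow cytometry, PE anti-B7-1 (FL2) versus Alexa647 anti-CD8 (FL8), PFA-fixed; control set: Peptide-free naked vesicles (low) and QL9 vesicles with 0.7% DMSO vehicle (high)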
# Vif imaging: inhibitors of HIV Vif | HEK293T cells, Vif self-association by quenched fluorescence, imaging, 24 h | inhibition, % at 7.49 µM | 340,000 tested, 0.35% active; in the data active means inhibition above about 50%, passing the limit was not always enough; inconclusive means no clear call, values can overlap the other calls; inactive means below about 31%
# Casp6 inh: inhibitors of human caspase-6; P55212; purified caspase-6, Z-VEID-R110 cleavage fluorescence; inhibition, % at 12.5 µM; 350,000 tested, 0.53% active; AID 686996;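 active means mean inhibition across replicates at least about 35%, with every replicate also reaching that limit, limit read from the data; inconclusive means only one of the two criteria met; inactive means neither criterion met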
# Target sequence (P55212 24-179 limits assumed): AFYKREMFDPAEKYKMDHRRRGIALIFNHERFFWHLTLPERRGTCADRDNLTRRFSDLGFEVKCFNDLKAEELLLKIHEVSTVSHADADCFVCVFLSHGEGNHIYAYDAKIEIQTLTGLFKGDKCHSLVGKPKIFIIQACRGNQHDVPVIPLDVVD
# Target sequence (P55212 194-293 limits assumed): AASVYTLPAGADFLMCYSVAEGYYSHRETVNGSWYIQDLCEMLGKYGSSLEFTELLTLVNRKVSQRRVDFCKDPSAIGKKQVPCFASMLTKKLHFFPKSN
# Myeloid diff 2: compounds promoting myeloid differentiation | ER-HoxA9 myeloid progenitors, lysozyme-GFP differentiation, flow cytometry | calls only at 10 µM | 360,000 tested, 1% active | AID 624256;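 active means normalized GFP-positive differentiation at or above the plate's own cutoff, the solvent-only control mean plus 3 SD; inconclusive means no clear call, values can overlap the other calls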;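 further: cells exposed to compound for four days before flow analysis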
# Numbers stand for hits; - = inactive; ? = inconclusive; . = no result given; + = active, no number. Rows were chosen to be rich in hits. Some 1.4% of all compounds tested hit in one or more screens of this group.
SMILES,T cell modulator,Vif imaging,Casp6 inh,Myeloid diff 2
CCOc1ccc(CCNC(=O)COC(=O)Cn2cnc3ccccc3c2=O)cc1OCC,-,-,-,+
CC1=Nc2cc(C(=O)N3CCCC3)ccc2Sc2c(C)ccc(C)c21,-,-,-,?
O=C(O)C1Sc2[nH]c(=O)sc2C2c3ccc(O)cc3OC(=O)C12 (configuration not stated),-,-,58,-
COc1cccc(/C=N/Nc2ncccc2[N+](=O)[O-])c1OC,-,-,-,-
CC(=O)C1C(c2ccc(OC(F)F)cc2)NC(=O)NC1(O)C(F)(F)F (configuration not stated),-,-,-,-
Cc1cccc(NC(=O)Nc2ccc(F)cc2)n1,-,.,-,+
CCSc1nc(COC(=O)NC)c(COC(=O)NC)n1C,.,-,-,+
O=C(C[C@@H]1CC[C@@H](NC(=O)NC2CCCC2)[C@H](CO)O1)NCc1ccc(F)cc1,.,.,-,.
COc1cc2c3nnc(-c4ccc(F)cc4)c-3cn(Cc3cccc(C)c3)c2cc1OC,-,.,-,+
CC(=O)c1cccc(NC(=S)N2c3ccccc3CC2C)c1 (configuration not stated),-,-,-,-
C[C@@H]1CCCCO[C@@H](CN(C)C(=O)Nc2ccccc2)[C@@H](C)CN([C@@H](C)CO)C(=O)c2cc(NC(=O)CCC(F)(F)F)ccc2O1,.,.,-,.
Cc1ccc(CN2C(=O)N/C(=C\c3cccn3-c3cccc(C(=O)O)c3)C2=O)cc1,-,-,60.3,-
COC(=O)Cn1c(C)c(/C=C/c2cc[n+](C)cc2)c2ccccc21,-,.,-,+
COC(=O)C[C@H]1CC[C@H]2[C@H](COc3ccc(NC(=O)c4ccc(F)cc4)cc3C(=O)N2C)O1,.,.,-,.
C[C@@H]1CN([C@@H](C)CO)C(=O)Cc2cc(N(C)C)ccc2O[C@H]1CN(C)C(=O)Nc1ccc(C(F)(F)F)cc1,.,.,-,.
CCCCCCSc1cc(-c2nc3cc(C)ccn3c2NC2CCCCC2)ccc1OC,-,-,-,-
CC(C)(C)Nc1nc2nonc2nc1NC(C)(C)C,0.0,-,-,+
CCOc1ccc(/C=C/C(=O)N2CCOCC2)cc1OC,-,-,-,-
CS(=O)(=O)N1CC(=O)N2[C@H](CO)[C@@H](c3ccc(C#CC4CCCC4)cc3)[C@@H]2C1,.,.,-,.
Cc1cc(C(C)(C)C)cc(C)c1C[n+]1ccc2ccccc2c1,-,-,-,+
O=C(O)c1ccc(N=Nc2c(O)[nH]c3cc(Cl)ccc23)cc1,-,-,38.3,?
CCN(CC)S(=O)(=O)c1cc(NC(=O)C(C)N2CCc3ccccc32)ccc1C (configuration not stated),-,-,-,+
COc1ccc(S(=O)(=O)N2CCC(C(=O)Nc3ccc4c(c3)OCCO4)CC2)cc1OC,-,-,.,-
O=C(Nc1ccc(Cl)cc1)N[C@@H]1CC[C@H](CCn2cc(Cc3ccccc3)nn2)O[C@H]1CO,.,.,-,.
O=C(Nc1cccc(NC(=O)c2cccs2)c1)c1ccc([N+](=O)[O-])o1,-,.,-,?
SMILES,T cell modulator,Vif imaging,Casp6 inh,Myeloid diff 2
CCNC(=O)[C@H]1[C@H](CO)[C@H]2Cn3c(ccc(-c4ccc(F)cc4)c3=O)[C@@H]1N2Cc1ccccc1F,.,.,-,.
Cc1cc(C)nc(NS(=O)(=O)c2ccc(NS(=O)(=O)c3ccccc3)cc2)n1,-,.,-,-
CN(C)c1nc(C=C(C#N)C#N)c(Cl)n1-c1ccc(F)cc1,.,105.4,-,?
COc1ccc(NC(=S)NC(=O)/C=C/c2ccco2)c(OC)c1,-,-,-,-
COC(=O)c1ccc(CNC(=O)COC(=O)c2ccccc2-c2ccccc2)cc1,-,-,59,-
Cc1cccc(S(=O)(=O)N2CC[C@@H]3[C@H]2c2cc(C#Cc4cccc(F)c4)ccc2N[C@@H]3CO)c1,.,.,-,.
C=C(C)C(=O)Nc1cccc(C2=NOC3(C2)C[C@@H](C(N)=O)N(C(=O)/C(C)=C/C)C3)c1 (some centres not stated),-,-,63,-
O=C1N/C(=C/c2cccn2-c2ccc(F)cc2)C(=O)N1Cc1ccccc1,-,-,.,-

# High-throughput results (PubChem)
